# Shown are actives, neighbours in structure and some others; about 2.4% of the full set was active somewhere.
# GSTO1 inh = counter-screen for RBBP9 inhibitors: inhibitors of human GSTO1 | 300,000 compounds, 1.1% hits | inhibition, % at 5.96 µM | recombinant GSTO1, activity-based probe fluorescence polarization | P78417;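 active = inhibition above the campaign mean inhibition plus 3 SD, cut at about 35% in these data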;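 also: 0% = GSTO1-1 with DMSO and 100% = wells lacking GSTO1-1 enzyme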
# Apaf1 inhib = blocks human Apaf-1 apoptosome activity. inhibition, % at 20 µM. 330,000 compounds, 0.71% hits. O14727. reconstituted apoptosome caspase-3 activity, DEVD-Rh110 fluorescence. AID 489030; active = inhibition of at least 40% at 20 µM;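 also: plate controls were DMSO wells for no effect and DEVD-CHO caspase inhibitor wells for full effect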
#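 System: Apoptosome proteins | Medium: Hepes pH 7.5 with detergent and BSA | Also added: Cytochrome c trigger plus (Z-DEVD)2-Rh110 caspase-3 substrate | Incubation: 30 min compound preincubation, 50 min activation, room temperature | Detection: Rhodamine 110 fluorescence at Ex 480/Em 540 nm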
# TDP2 inh = TDP2 (human) inhibition, absorbance primary screen. AID 720702. O95551. inhibition, % at 12.8 µM. 370,000 compounds, 0.34% hits. recombinant TDP2, T5PNP hydrolysis, p-nitrophenol absorbance 415 nm;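 active = inhibition above the mean of all tested compounds plus 3 SD, set per campaign, cut at about 25% in these data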;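 also: 0% = DMSO with enzyme and 100% = buffer with substrate but no TDP2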
#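 System – recombinant human TDP2 · Quantity – TDP2 enzyme at 120 nM final · Doses – single concentration, 12.8 µM nominal, with 1% DMSO · Incubation – 2 h at 37 °C · Measured by – epi absorbance of p-nitrophenol freed from T5PNP by hydrolysis · Read-out – % inhibition relative to enzyme-containing and enzyme-free wells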
# PAD4 inh = inhibitors of human PAD4. Q9UM07. recombinant PAD4, RCA probe fluorescence polarization. inhibition, % at 6.36 µM. 330,000 compounds, 0.41% hits;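 active = percent inhibition above a cutoff equal to the mean of all tested compounds plus 3 SD, cut at about 15% in these data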;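 also: 0% = PAD4 with RCA probe and DMSO and 100% = probe without PAD4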
# SIAE primary = blocks human sialic acid acetylesterase | SIAE FP-Rh probe binding, fluorescence polarization | Q9HAT2 | inhibition, % at 9.66 µM | 370,000 compounds, 0.69% hits;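 active = inhibition above a cutoff: mean of compounds within the control limits plus 3 SD of those, cut at about 17% in these data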;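 also: 0% = plate median of compound wells and 100% = probe without SIAE protein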
# Target sequence (Q9HAT2 whole entry, looked up): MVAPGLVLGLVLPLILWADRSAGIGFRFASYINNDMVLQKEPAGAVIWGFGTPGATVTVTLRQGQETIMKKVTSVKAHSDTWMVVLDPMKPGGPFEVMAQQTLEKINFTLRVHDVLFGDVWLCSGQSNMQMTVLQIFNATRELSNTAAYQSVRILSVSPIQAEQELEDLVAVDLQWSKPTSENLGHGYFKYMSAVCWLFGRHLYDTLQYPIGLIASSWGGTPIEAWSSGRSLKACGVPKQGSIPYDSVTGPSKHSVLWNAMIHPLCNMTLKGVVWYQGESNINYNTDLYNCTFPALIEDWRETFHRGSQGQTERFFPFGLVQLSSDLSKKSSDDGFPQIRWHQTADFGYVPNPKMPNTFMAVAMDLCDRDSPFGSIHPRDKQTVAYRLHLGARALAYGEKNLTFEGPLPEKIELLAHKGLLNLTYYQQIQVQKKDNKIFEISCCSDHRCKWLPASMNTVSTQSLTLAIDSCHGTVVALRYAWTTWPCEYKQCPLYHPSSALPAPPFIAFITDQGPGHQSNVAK
# TCR CD3 inh = human TCR-CD3 binding inhibition. 360,000 compounds, 0.37% hits. AID 651800. TAMRA-labeled TCR probe fluorescence, biochemical. inhibition, % at 9.4 µM;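 also: recombinant mutant TCR 2C K166C tagged with TAMRA read by polarization; 0% = receptor in buffer alone and 100% = receptor with positive control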
# BSA probe FL = BSA probe counter-screen for TCR-CD3 inhibitors; shares compounds with TCR CD3 inh; TAMRA-labeled BSA probe fluorescence counterscreen; inhibition, % at 9.4 µM; 1,200 compounds, 10% hits; in the data active = inhibition above about 23%;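 also: 0% = buffer low control and 100% = reference high control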
# TCR-CD3 inh conf = confirmation of human TCR-CD3 interaction inhibitors. AID 652036. 1,200 compounds, 48% hits. inhibition, % at 9.4 µM. TAMRA-labeled TCR probe fluorescence binding assay. shares compounds with TCR CD3 inh
# * marks the source's active call; other numbers are inactive results; · = no result shown. Rule as the data show it, unless noted: active = inhibition above about 19%; inactive = the rest.
SMILES,GSTO1 inh,Apaf1 inhib,TDP2 inh,PAD4 inh,SIAE primary,TCR CD3 inh,BSA probe FL,TCR-CD3 inh conf
CC(C)S(=O)(=O)N1CCCC(c2cc(C(=O)Nc3ccc(F)c(Cl)c3)no2)C1 (stereo not given),·,·,5,·,-4,4,·,·
COc1ccc(/C=C/C(=O)NC(=S)NNC(=O)c2cccnc2)cc1OC,6,-8,-3,-4,1,27*,-7,18
N#Cc1c(SCC(=O)Nc2nccs2)sc2c(O)cc(=O)[nH]c12,3,8,14,-18,-18,20*,-13,15
O=C(COC(=O)c1cc2c(s1)CCC2)Nc1ccc(F)cc1,3,22,-5,-7,-1,2,·,·
COc1ccc(C(=O)Nc2cc(S(=O)(=O)N3CCCCC3)ccc2OC)cc1,·,5,6,5,9,7,·,·
CCN(CC)S(=O)(=O)c1cccc(NC(=O)Nc2cccc(C(F)(F)F)c2)c1,-135,5,-5,-14,-215,24*,15,26*
Cc1ccc2[nH]c(C(=O)N/N=C/c3ccccc3O)c(C)c2c1,2,-4,-14,-5,9,20*,-6,19
Nc1ccc(Nc2ccccc2)c(S(=O)(=O)O)c1,23,0,-6,-1,10,22*,-3,9
CCC(=O)NNC(=O)c1c(O)c2ccccc2[nH]c1=O,-2,-4,0,2,-1,33*,-4,24*
O=C(O)CCCCCn1c(SCC(=O)c2ccc(O)c(O)c2)nc2ccsc2c1=O,15,17,-5,-3,13,25*,-6,25*
CCCn1c(N)c(N2CCCCC2)c(=O)n(CC(=O)Nc2ccc(OC(F)(F)F)cc2)c1=O,10,-2,22,-1,-3,6,·,·
Cc1ccc(C2=NC(=O)/C(=C/c3cc(O)c(O)c(Br)c3)S2)cc1,·,22,-6,·,-6,33*,-10,47*
C#CCOCCOCCOCCNc1nc(N2CCOCC2)nc(N2CCN(C(=O)[C@H](Cc3ccc(O)cc3)n3cc([C@@H](N)C(C)CC)nn3)CC2)n1 (stereo not given in full),18,-4,4,5,2,20*,-5,2
S=c1[nH]cnc2scc(-c3ccccc3)c12,1,-1,-11,3,4,4,·,·
CCOC(=O)CS(=O)(=O)c1nc(-c2ccccc2)cc(C(F)(F)F)n1,-33,-2,-4,0,-5,22*,1,0
O=C(O)c1ccc(Cl)c(NCc2cccnc2)c1,-5,6,6,-1,-4,-5,·,·
COc1ccc(C2C(C#N)=C(N)OC3=C2C(=O)CCC3)cc1Cn1nc(C)c([N+](=O)[O-])c1C (stereo not given),-2,10,-13,0,4,42*,-1,1
CNC(=S)N/N=C/c1cc(Br)cc(Br)c1O,10,-2,-4,-3,7,40*,-12,36*
CCOC(=O)C1=C(CC)Nc2ccccc2N=C1NC(=O)Nc1ccc(Cl)c(Cl)c1,-26,2,6,-6,-101,79*,20,54*
c1ccc2c(c1)[nH]c1ccccc12,3,-2,1,5,-2,6,·,·
COc1cc(/C=N/NC(=O)Nc2ccccc2)ccc1OC(C)=O,2,2,5,-1,5,0,·,·
Nc1ccc2nc3c(=O)n(CCc4ccccc4)c(=O)[nH]c3nc2c1,11,10,-11,14,15,27*,26*,21*
Cc1ccccc1Cc1c(C)nc2c(C(=O)N3CCN(Cc4ccc5c(c4)OCO5)CC3)cnn2c1C,-1,17,2,0,0,4,·,·
CN1CCN(Cc2nc3ccccc3c(=O)n2CC#N)CC1,-3,-12,-8,4,-1,1,·,·
Cc1ccc(C(=O)OCC(=O)NNC(=O)c2ccccc2)c(O)c1,-1,-9,11,-2,5,6,·,·
SMILES,GSTO1 inh,Apaf1 inhib,TDP2 inh,PAD4 inh,SIAE primary,TCR CD3 inh,BSA probe FL,TCR-CD3 inh conf
O=C(CCc1nnc(CCCCc2ccccc2)o1)N1CCC(N2CCCC2)CC1,4,13,0,0,-1,24*,2,-1
CCC(=O)Nc1ccc(NC(=S)NC(=O)/C=C/c2ccco2)cc1,1,7,9,1,14,-2,·,·
C/C(=N\NC(=O)CCc1ccccc1)C1C(=O)c2ccccc2C1=O,5,-4,-23,0,3,19*,-6,5
CCO[C@@H]1OC(C(=O)O)=C[C@H](c2ccccc2)[C@H]1CCCO,4,-3,0,-4,7,1,·,·
C=CCN1C(=O)[C@H](CC(=O)N2CCC(c3ccccc3)CC2)[C@@]2(C(=O)OCC)CCCC=C12,·,·,-8,·,-2,·,·,·
CCC(OC(=O)C1=Cc2ccccc2OC1)C(=O)NCc1ccco1 (stereo not given),4,-10,-3,-8,1,-2,·,·
COc1ccc(C(=O)OCC(=O)Nc2ncc([N+](=O)[O-])s2)cc1OC,·,-9,-11,-11,-12,21*,-19,8
CCc1n[nH]c(=S)n1/N=C/c1cc(OC)cc([N+](=O)[O-])c1O,25,-1,8,-1,8,44*,-14,44*
CCCCNc1c(-c2ccc(SC(C)CC)c(OC)c2)nc2ccc(C)cn12 (stereo not given),-2,27,-3,-6,9,3,·,·
Cc1ccc(NC2Nc3cc(C)nn3S2)c(C)c1 (stereo not given),3,-5,-10,5,2,-3,·,·
O=C(NNC(=S)NC(=O)c1cccc([N+](=O)[O-])c1)c1ccc(O)cc1,4,8,-14,-1,-1,20*,-2,34*
O=C(Nc1ccc2ccccc2c1)c1cn(-c2ccccc2)nc1-c1cccs1,-36,8,3,-14,-108,89*,18,38*
Oc1ccc(C=NNC(=S)Nc2ccc(F)cc2)c(O)c1,·,·,-4,·,13,20*,-15,9
O=C(c1ccco1)N(c1ccccn1)c1ccccn1,-2,20,4,-5,4,3,·,·
O=C(CCCOc1ccccc1)Nc1ccc2c(c1)OCCO2,2,11,8,0,4,5,·,·

# Screening data: PubChem BioAssay, several laboratories
